Source: PMC8114230 (Inorganic chemistry, 2020)
Values joined by “and” are separate entries in the source; they are usually repeats but may differ in a detail not shown here. Identical values can stand only once. “Also recorded” adds a separate entry of the source. Like-named read-outs stand apart in the source and are kept apart here. Marks after values point to notes of the source that are not given here.

Columns and labels:
Biodistribution in mice = format: in vivo; details: BALB/c mice
Outline: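 Female BALB/c mice, 6 weeks old, received a 99mTc tricarbonyl isonitrile analogue (51–104 μCi) with the Re test compound (0.2 μmol; 10 μmol/kg) together through a tail vein catheter in 10% EtOH/saline. Animals were killed at 1, 2 and 4 h, and blood (cardiac puncture), organs, muscle, femur and urine were collected. For Re, tissues were digested in nitric acid for 20 h at 25 °C and measured by ICP-OES with a 20 ppm Tb internal standard. Results were expressed as %ID/g.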

HeLa cells [1] = details: MTT assay; cited from earlier work
[2] = PBS pH 7.4; cited from earlier work
HeLa cells [3] = assay: Intracellular luminescence by confocal fluorescence microscopy; format: cell-based; details: 10 μM, 2 h
Outline: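 HeLa cells were kept in DMEM with 10% FBS at 37 °C and 5% CO2. 1 × 10^5 cells were seeded on glass-bottom dishes, and after 24 h they were exposed to the test compound (10 μM in DMEM) for 2 h. Cells were then washed with PBS and imaged in HEPES imaging buffer, pH 7.4. Confocal excitation was 405 nm with 410–550 nm emission. Corrected total cell fluorescence was averaged over at least ten cells.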

[4] = tested on: A2780 ovarian cancer xenografts; assay: In vivo tumor growth inhibition, A2780 ovarian cancer xenografts; design: species or system NSG mice
Outline: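 NSG mice, about 7 weeks old, received A2780 tumour fragments from propagation mice implanted subcutaneously in the left flank. Groups of at least five were treated once tumours exceeded 100 mm3. Dosing was tail-vein injection twice weekly with vehicle (20% DMSO/PBS) or 5, 10 or 20 mg/kg test compound. Body weight and caliper tumour volume were tracked blinded over 27 days. Endpoints were a dimension >30 mm or burden […]; survival was compared with vehicle.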

[5] = Cyclic voltammetry in acetonitrile; format: physicochemical; details: 0.10 M TBAP, irreversible reduction peak
[6] = air-equilibrated PBS; cited from earlier work
CHOP = CHOP expression Western blot; format: cell-based; details: HeLa cells, 10 μM, 24 h
Outline: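 HeLa cells were exposed for 24 h to 10 μM test compound or DMSO vehicle. Lysis was in TBS (pH 7.5) with 1% Triton X-100, DNase and protease inhibitors, on ice 30 min. Samples were run on SDS-PAGE and blotted to PVDF. Blocking was 5% BSA/0.1% Tween-20. Anti-CHOP was applied overnight at 4 °C, then HRP secondary 1 h at room temperature. Detection was by ECL, with β-actin as loading control.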

[7] = Luminescence lifetime measurements in PBS; format: physicochemical; details: for luminescence lifetime τN2: nitrogen-saturated PBS (pH 7.4); for luminescence lifetime τ: air-equilibrated PBS, 10 μM
Outline: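 Test compound was measured at 10 μM in PBS. Time-resolved photon counts were collected in 40 ns bins and fitted to a standard exponential decay. For deoxygenated samples, nitrogen was bubbled through the PBS solution for 20 min before measurement.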

HeLa cells [8] = assay: Thioflavin T; format: cell-based; details: 10 μM, 30 min post-treatment
Outline: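 About 1 × 10^5 HeLa cells were seeded on glass-bottom dishes. After 24 h they were loaded with 5 μM ThT for 2 h, washed, and given fresh medium. Test compound (10 μM) was added in imaging buffer. Confocal images were taken at 0 and 30 min (ex 405 nm, em 410–550 nm). Corrected total cell fluorescence was computed as integrated density minus cell area × mean background.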

[9] = a week in aqueous solution, even in the presence of glutathione; cited from earlier work
[10] = Solubility in water or PBS; format: physicochemical
HeLa cells [11] = assay: Puromycin incorporation assay; format: cell-based; details: 10 μM, 2 h, then puromycin
Outline: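 HeLa cells were exposed for 2 h to 10 μM test compound or DMSO vehicle. Puromycin (10 μM) was then added, and cells were harvested 10 min later. Lysis was in TBS/1% Triton X-100. Samples were run on SDS-PAGE and blotted to PVDF, with blocking in 5% milk/0.1% Tween-20. Anti-puromycin was applied overnight at 4 °C, then HRP secondary 1 h at room temperature. Detection was by ECL, normalised to β-actin.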

Maximum tolerated dose = format: in vivo; details: injections in mice
HeLa cells [12] = assay: MTT cytotoxicity assay in HeLa cells; format: cell-based; details: 48 h incubation
Outline: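 HeLa cells were grown in DMEM with 10% FBS at 37 °C, 5% CO2. Cells were seeded at 4000/well and rested 24 h, then medium was replaced with test-compound dilutions for 48 h. Stocks were in PBS or DMSO. MTT (1 mg/mL in DMEM) was added for 4 h. Formazan was dissolved in 8:1 DMSO/pH 10 glycine buffer and read at 570 nm. Viability was normalised to untreated wells: three independent experiments, six replicates per concentration.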

[13] = Emission spectra and emission quantum yield in PBS; format: physicochemical; details: PBS pH 7.4, ≤1% DMSO, air-equilibrated; for emission quantum yield Φ: relative to quinine sulfate
Outline: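 Spectra were taken in PBS pH 7.4 with ≤1% DMSO. Quantum yield was set relative to quinine sulfate (Φ = 0.52, 0.5 M H2SO4), cross-checked against harmaline (Φ = 0.32, 0.05 M H2SO4). Excitation was 350 nm, keeping absorbance below 0.1. At least five concentrations of sample and standard were measured. Absorbance at 350 nm was plotted against integrated emission.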

HeLa cells [14] = assay: Mitochondria morphology; format: cell-based; details: 10 μM, up to 30 min
Outline: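 HeLa cells were loaded with MitoTracker Red FM and Hoechst 33342 for 30 min, then washed. At the microscope, test compound was added to 10 μM final in HEPES imaging buffer (pH 7.4). Confocal images were taken every 2 min up to 30 min: MitoTracker ex 561/em 630–700 nm, Hoechst ex 405/em 410–550 nm. Individual mitochondria were counted in ImageJ at 0, 14 and 30 min, alongside untreated cells.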

[15] = tail vein injection, 0.2 μmol Re / ~100 μCi 99mTc

| Molecule | Epc [5] [V vs SCE] | CHOP expression (CHOP) | luminescence lifetime τN2 [7] [μs] | increase in ThT fluorescence (HeLa cells [8]) | inhibition of protein synthesis (puromycin incorporation) (HeLa cells [11]) | IC50 (HeLa cells [12]) | luminescence lifetime τ [7] [μs] | emission maximum λ [13] [nm] | emission quantum yield Φ [13] | further results |
| --- | --- | --- | --- | --- | --- | --- | --- | --- | --- | --- |
| Cc1ccc2ccc3ccc(C)nc3c2n1.O=S(=O)([O-])C(F)(F)F.[C-]#[N+]c1ccc(C)cc1.[C-]#[O+].[C-]#[O+].[C-]#[O+].[Re+] [TRIP-1a, fac-[Re(CO)3(dmphen)(ptolICN)]OTf] | −1.25 | induce CHOP expression | 3.5 | ≥ 2 fold | most efficient inhibition of protein synthesis | – | – | – | – | rhenium content in blood, muscle and bone (Biodistribution in mice; ICP-OES): below detectable levels; heart and lung accumulation (Biodistribution in mice; [15]): accumulate in the heart and lungs; kidney uptake (Biodistribution in mice; [15]): large; liver uptake (Biodistribution in mice; [15]): moderate; spleen uptake (Biodistribution in mice; [15]): taken up to a much higher extent in this organ compared to TTIP; IC50 (HeLa cells [1]): 1.4 ± 0.2 µM; emission maximum λ [2]: 505 nm; emission quantum yield Φ [2]: 3.1 ± 0.3%; intracellular localization pattern (HeLa cells [3]): primarily localized around the nucleus in a punctate pattern; effect on tumor growth rate ([4]; 5 mg/kg i.v. twice weekly, 20% DMSO/PBS): no effect on tumor growth rate; effect on tumor growth rate ([4]; 10 mg/kg i.v. twice weekly, 20% DMSO/PBS): no effect on tumor growth rate; effect on tumor growth ([4]; 20 mg/kg i.v. twice weekly, 20% DMSO/PBS): inhibit tumor growth; also recorded: significantly inhibits tumor growth; prolongation of survival relative to the control group ([4]; 20 mg/kg twice weekly): 150%; average tumor volume relative to the vehicle-treated group ([4]; 20 mg/kg, days 10 to 20 after beginning treatment): less than half; side effects / body weight changes ([4]; highest concentrations of TRIP-1a, tumor-bearing NSG mice): minimal body weight changes; local reaction on administration ([4]; i.v. formulation in 20% DMSO/PBS): severe local inflammation; luminescence lifetime τ [6]: 1.1^c μs; degradation in aqueous solution [9]: no measurable degradation; solubility [10]: up to 2 mM; maximum tolerated dose, no obvious sign of distress (Maximum tolerated dose): ≥ 40 mg/kg |
| Cc1ccc(N=[C]=[Re+]2(=[C]=O)(=[C]=O)(=[C]=O)[N]3C=CC=c4ccc5c(c43)[N]2C=CC=5)cc1.O=S(=O)([O-])C(F)(F)F [TRIP-2a, fac-[Re(CO)3(phen)(ptolICN)]OTf] | −1.18 | – | 10.9 | – | – | 5.8 ± 0.5 µM | 1.8 | 512 | 5.3 ± 0.4% | – |
| O=S(=O)([O-])C(F)(F)F.[C-]#[N+]c1ccc(C)cc1.[C-]#[O+].[C-]#[O+].[C-]#[O+].[Re+].c1ccc(-c2ccccn2)nc1 [TRIP-3a, fac-[Re(CO)3(bpy)(ptolICN)]OTf] | −1.18 | – | 1.0 | – | not effective translation inhibitors | 27.5 ± 0.6 µM | 0.7 | 523 | 6.3 ± 0.2% | change in mitochondrial morphology (mitochondrial fission) (HeLa cells [14]): did not give rise to any changes in mitochondrial morphology |
| N.N.[Cl][Pt][Cl] [cisplatin, reference compound] | – | – | – | – | – | – | – | – | – | IC50 (HeLa cells [1]): 6.6 ± 0.7 µM |
| fac-[Re(CO)3(CF3bpy)(ptolICN)]OTf [TRIP-6a] | – | except for the least cytotoxic compound TRIP-6a | 0.1 | unable to change the ThT fluorescence levels relative to untreated cells | not effective translation inhibitors | 53 µM and 53.1 µM | 0.1 | 584 | 0.8% and 0.8 ± 0.1% | change in mitochondrial morphology (mitochondrial fission) (HeLa cells [14]): did not give rise to any changes in mitochondrial morphology |
| fac-[Re(CO)3(dmbpy)(ptolICN)]OTf [TRIP-4a] | −1.30 | – | 1.3 | – | – | 7.6 ± 0.3 µM | 0.8 | 516 | 6.7 ± 0.1% | – |
| fac-[Re(CO)3(dmobpy)(ptolICN)]OTf [TRIP-5a] | −1.33 | – | 0.7 | – | – | 8.4 ± 1.9 µM | 0.4 | 525 | 3.9 ± 0.3% | – |
| fac-[Re(CO)3(tbutylbpy)(ptolICN)]OTf [TRIP-7a] | −1.30 | induce CHOP expression | 1.6 | ≥ 2 fold | most efficient inhibition of protein synthesis | 1.2 ± 0.5 µM | 0.7 | 518 | 7.7 ± 0.2% | intracellular localization pattern (HeLa cells [3]): distributed evenly throughout the cytoplasm |
